The values below come from ChEMBL document CHEMBL1147012 (Bioorg Med Chem Lett, 2006).

The test system of one test is PC-3. Put plainly: Cytotoxicity against human PC3 cell line. In kind it is functional, cell-based.
A further test deals with Tubulin. Put plainly: Inhibition of microtubule polymerization. In kind it is functional, Homo sapiens. In a few lines: (§1)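 Microtubule polymerization assay run with a fixed, short incubation time.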
Test [1] has as its target T1, Tubulin (Homo sapiens) (UniProt P68371+Q9H4B7+P0DPH7+P68366+Q13509+Q71U36+P04350+Q3ZCM7+P07437+P68363+Q9BQE3+Q6PEY2+Q13885+Q9BVA1+Q9BUF5). As to the kind of experiment: Inhibition of microtubule polymerization up to 150 uM. Type of test: functional. Summed up:
as §1

In test [2] the target is T1, Tubulin (Homo sapiens). As to the kind of experiment: Inhibition of microtubule polymerization up to 150 uM.

The structures appear in SMILES notation. The source made the active and inactive calls. The calls are words filed in the database; no cut-off is given here.

On to `COc1cc2c(c(OC)c1OC)-c1ccc(OC)c(=O)cc1[C@@H](NCC(C)=O)CC2`, for which the IC50 (commonly the point on the concentration scale where inhibition reaches its midpoint) in the test with PC-3 was determined as 7.6 nM.

In the case of `COc1cc2c(c(OC)c1OC)-c1ccc(OC)c(=O)cc1[C@@H](Nc1ccc([N+](=O)[O-])cc1[N+](=O)[O-])CC2`, the IC50 at Tubulin worked out at 4600 nM; in the test with PC-3 it was 9 nM.

As to `CCN[C@H]1CCc2cc(OC)c(OC)c(OC)c2-c2ccc(OC)c(=O)cc21`, the IC50 with PC-3 amounted to 17.6 nM.

`COc1cc2c(c(OC)c1OC)-c1ccc(OC)c(=O)cc1[C@@H](/N=C(/C)S)CC2`: the IC50 on Tubulin was found to be 2200 nM; in the test on PC-3, 97.5 nM.

As for `COc1cc2c(c(OC)c1OC)-c1ccc(OC)c(=O)cc1[C@@H](NS(=O)(=O)c1ccccc1[N+](=O)[O-])CC2`, the results for the IC50 at Tubulin and in the test with PC-3 were 5600 nM and 19.8 nM, respectively.

On to `COc1cc2c(c(OC)c1OC)-c1ccc(=O)c(OC)cc1[C@@H](NS(=O)(=O)c1ccccc1[N+](=O)[O-])CC2`, for which the IC50 against Tubulin amounted to 58000 nM; in the test with PC-3, 905 nM.

Turning to `COc1cc2c(c(OC)c1OC)-c1ccc(=O)c(OC)cc1[C@@H](/N=C(/C)S)CC2`, the outcome on Tubulin (Homo sapiens) [1] was inactive. In the test with PC-3, this compound gave an IC50 of 1750 nM.

As to `COc1cc2c(c(OC)c1OC)-c1ccc(OC)c(=O)cc1[C@@H](NS(=O)(=O)c1ccc([N+](=O)[O-])cc1[N+](=O)[O-])CC2`, the IC50 at Tubulin turned out to be 9700 nM; in the test on PC-3 it was 50 nM.

Turning to `CCN[C@H]1CCc2cc(OC)c(OC)c(OC)c2-c2ccc(=O)c(OC)cc21`, the outcome at Tubulin (Homo sapiens) [2] was inactive. Besides, the midpoint of inhibition in the test with PC-3, the IC50, lay at 1720 nM.

As to `COc1cc2c(c(OC)c1OC)-c1ccc(=O)c(OC)cc1[C@@H](NCC(C)=O)CC2`, the IC50 on Tubulin amounted to 68000 nM; with PC-3, 93 nM.

In turn, `COc1cc2c(c(OC)c1OC)-c1ccc(=O)c(OC)cc1[C@@H](Nc1ccc([N+](=O)[O-])cc1[N+](=O)[O-])CC2` gave an IC50 in the test with PC-3 of 5700 nM.

As for `COc1cc2c(c(OC)c1OC)-c1ccc(=O)c(OC)cc1[C@@H](NC(C)=O)CC2` [ISOCOLCHICINE], the IC50 in the test with PC-3 was determined as 4600 nM.

For the compound `COc1cc2c(c(OC)c1OC)-c1ccc(=O)c(OC)cc1[C@@H](NS(=O)(=O)c1ccc([N+](=O)[O-])cc1[N+](=O)[O-])CC2`, the IC50 worked out at 59000 nM at Tubulin and 10200 nM in the test on PC-3.
